In ChEMBL document CHEMBL4706639, “Discovery of Novel Azetidine Amides as Potent Small-Molecule STAT3 Inhibitors” (J Med Chem, 2021):
In brackets after ≈: the same amount, converted by molar mass. Activity calls are given as the source filed them. No cut-off for these calls is given here.

Assays:
[1] = molecular target: T1, Signal transducer and activator of transcription 3 (Mus musculus, UniProt P42227); assay: Inhibition of oligonucleotide [32P]-labelled 5'-AGCITCATTTCCCGTAAATCCCTA probe binding to STAT3 SH2 domain (unknown origin) preincubated for 30 mins followed by hSIE probe addition by EMSA analysis
[2] = tested on: MDA-MB-468; assay: Antiproliferative activity against human MDA-MB-468 cells harbouring STAT3 assessed as reduction in cell viability incubated for 72 hrs by CyQuant assay; format: functional, cell-based; details: MDA-MB-468, 72 h
[3] = tested on: MCF7; assay: Antiproliferative activity against human MCF7 cells assessed as reduction in cell viability incubated for 72 hrs by CyQuant assay; format: functional, cell-based; details: MCF7, 72 h
[4] = tested on: MCF-10A; assay: Cytotoxicity against human MCF-10A cells assessed as reduction in cell viability incubated for 72 hrs by CyQuant assay; format: cell-based
[5] = molecular target: Signal transducer and activator of transcription 3 (Homo sapiens) (UniProt P40763); assay: Binding affinity to STAT3 (unknown origin) assessed as change in entropy by isothermal titration calorimetry
[6] = molecular target: Signal transducer and activator of transcription 3 (Homo sapiens) (UniProt P40763); assay: Inhibition of oligonucleotide [32P]-labelled 5'-AGCITCATTTCCCGTAAATCCCTA hSIE probe binding to STAT3 in human MDA-MB-468 cell nuclear extract at 5 uM by EMSA analysis; details: time upper […], TDE = time-dependent effect
[7] = molecular target: Signal transducer and activator of transcription 3 (Homo sapiens) (UniProt P40763); assay: Inhibition of STAT3 in human MDA-MB-231 cells assessed as effect on EGFR expression at 1 to 3 uM incubated for 3 to 24 hrs by immunoblotting analysis; format: cell-based; details: dose 1-3 µM, time lower 3.0 hrs, time upper […]
Method in brief: (§1)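 MDA-MB-231 cells treated with 1 or 3 μM compound. Whole-cell lysates prepared in RIPA buffer and immunoblotted for EGFR, JAK2, Src, AKT and ERK1/2.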

[8] = molecular target: Signal transducer and activator of transcription 3 (Homo sapiens) (UniProt P40763); assay: Inhibition of STAT3 in human MDA-MB-231 cells assessed as effect on JAK2 expression at 1 to 3 uM incubated for 3 to 24 hrs by immunoblotting analysis; format: cell-based; details: dose 1-3 µM, time lower 3.0 hrs, time upper […]; method in brief: as §1
[9] = molecular target: Signal transducer and activator of transcription 3 (Homo sapiens) (UniProt P40763); assay: Inhibition of STAT3 in human MDA-MB-231 cells assessed as effect on Src expression at 1 to 3 uM incubated for 3 to 24 hrs by immunoblotting analysis; format: cell-based; details: dose 1-3 µM, time lower 3.0 hrs, time upper […]; method in brief: as §1
[10] = molecular target: Signal transducer and activator of transcription 3 (Homo sapiens) (UniProt P40763); assay: Inhibition of STAT3 in human MDA-MB-231 cells assessed as effect on Akt expression at 1 to 3 uM incubated for 3 to 24 hrs by immunoblotting analysis; format: cell-based; details: dose 1-3 µM, time lower 3.0 hrs, time upper […]; method in brief: as §1
[11] = molecular target: Signal transducer and activator of transcription 3 (Homo sapiens) (UniProt P40763); assay: Inhibition of STAT3 in human MDA-MB-231 cells assessed as effect on Erk1/2 expression at 1 to 3 uM incubated for 3 to 24 hrs by immunoblotting analysis; format: cell-based; details: dose 1-3 µM, time lower 3.0 hrs, time upper […]; method in brief: as §1
[12] = tested on: MDA-MB-231; assay: Anticlonogenic activity against human MDA-MB-231 cells assessed as inhibition of colony formation at 0.5 uM incubated for 4 hrs by crystal violet staining based assay; format: functional, cell-based
Method in brief: (§2)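 MDA-MB-231 cells seeded as single-cell cultures (250 cells per well), treated once the next day with compound at 0–1 μM and grown until large colonies were visible. Colonies stained with crystal violet for 4 h and photographed. Three independent determinations.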

[13] = molecular target: Signal transducer and activator of transcription 3 (Homo sapiens) (UniProt P40763); assay: Inhibition of STAT3 in human MDA-MB-231 cells assessed as inhibition of c-myc expression at 1 to 3 uM incubated for 3 to 24 hrs by immunoblotting analysis; format: cell-based; details: dose 1-3 µM, time lower 3.0 hrs, time upper […]
Method in brief: (§3)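 MDA-MB-231 cells treated with 1 or 3 μM compound for 3–24 h. Equal-protein whole-cell lysates (RIPA) immunoblotted for c-Myc, Bcl-2, VEGF, survivin and tubulin. Control is 0.05% DMSO-treated cells. Two to three independent determinations.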

[14] = molecular target: Signal transducer and activator of transcription 3 (Homo sapiens) (UniProt P40763); assay: Inhibition of STAT3 in human MDA-MB-231 cells assessed as inhibition of VEGF expression at 1 to 3 uM incubated for 3 to 24 hrs by immunoblotting analysis; format: cell-based; details: dose 1-3 µM, time lower 3.0 hrs, time upper […]; method in brief: as §3
[15] = molecular target: Signal transducer and activator of transcription 3 (Homo sapiens) (UniProt P40763); assay: Inhibition of STAT3 in human MDA-MB-231 cells assessed as inhibition of Bcl-2 expression at 1 to 3 uM incubated for 3 to 24 hrs by immunoblotting analysis; format: cell-based; details: dose 1-3 µM, time lower 3.0 hrs, time upper […]; method in brief: as §3
[16] = molecular target: Signal transducer and activator of transcription 3 (Homo sapiens) (UniProt P40763); assay: Inhibition of STAT3 in human MDA-MB-231 cells assessed as inhibition of survivin expression at 1 to 3 uM incubated for 3 to 24 hrs by immunoblotting analysis; format: cell-based; details: dose 1-3 µM, time lower 3.0 hrs, time upper […]; method in brief: as §3
[17] = molecular target: Signal transducer and activator of transcription 3 (Homo sapiens) (UniProt P40763); assay: Inhibition of STAT3 in human MDA-MB-231 cells assessed as induction of PARP cleavage at 1 to 3 uM incubated for 3 to 24 hrs by immunoblotting analysis; format: cell-based; details: dose 1-3 µM, time lower 3.0 hrs, time upper […]
Method in brief: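 Equal-protein whole-cell lysates run on SDS-PAGE/Western and probed for full-length and cleaved PARP, pYSTAT3, STAT3 and tubulin. Control is 0.05% DMSO. Two independent determinations.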

[18] = Aqueous solubility of compound in simulated gastric fluid; format: physicochemical; details: simulated gi fluid
[19] = Aqueous solubility of compound in simulated intestinal fluid; format: physicochemical; details: simulated gi fluid
[20] = Drug metabolism of compound in human liver microsomes assessed as metabolite formation; format: ADME, Microsome
[21] = Drug metabolism of compound in human liver microsomes assessed as hydroxy-acid metabolite formation; format: ADME, Microsome
[22] = molecular target: T1, Signal transducer and activator of transcription 3; assay: Inhibition of oligonucleotide [32P]-labelled 5'-AGCITCATTTCCCGTAAATCCCTA probe binding to STAT3 SH2 domain in mouse NIH3T3/v-Src nuclear extract preincubated for 30 mins followed by hSIE probe addition by EMSA analysis; format: subcellular, Nucleus
[23] = tested on: MDA-MB-231; assay: Anticlonogenic activity against human MDA-MB-231 cells assessed as inhibition of colony formation at 0.5 to 1 uM incubated for 4 hrs by crystal violet staining based assay; format: functional, cell-based; details: dose 0.5-1 µM; method in brief: as §2
[24] = tested on: MDA-MB-231; assay: Antiproliferative activity against human MDA-MB-231 cells harbouring STAT3 assessed as reduction in cell viability at upto 10 uM incubated for 72 hrs by CyQuant assay; format: functional, cell-based; details: MDA-MB-231, 72 h
[25] = molecular target: Signal transducer and activator of transcription 3 (Homo sapiens) (UniProt P40763); assay: Inhibition of oligonucleotide [32P]-labelled 5'-AGCITCATTTCCCGTAAATCCCTA hSIE probe binding to STAT3 in human MDA-MB-468 cell nuclear extract at 0.5 to 5 uM incubated for 3 hrs by EMSA analysis; details: dose 0.5-5 µM
[26] = molecular target: Signal transducer and activator of transcription 3 (Homo sapiens) (UniProt P40763); assay: Inhibition of STAT3 phosphorylation at Y705 residues in human MDA-MB-468 whole cell lysate at 0.5 to 2 uM incubated for 2 hrs by immunoblotting analysis; format: subcellular; details: dose 0.5-2 µM

Signal transducer and activator of transcription 3 (Homo sapiens), sequence (P40763 whole entry): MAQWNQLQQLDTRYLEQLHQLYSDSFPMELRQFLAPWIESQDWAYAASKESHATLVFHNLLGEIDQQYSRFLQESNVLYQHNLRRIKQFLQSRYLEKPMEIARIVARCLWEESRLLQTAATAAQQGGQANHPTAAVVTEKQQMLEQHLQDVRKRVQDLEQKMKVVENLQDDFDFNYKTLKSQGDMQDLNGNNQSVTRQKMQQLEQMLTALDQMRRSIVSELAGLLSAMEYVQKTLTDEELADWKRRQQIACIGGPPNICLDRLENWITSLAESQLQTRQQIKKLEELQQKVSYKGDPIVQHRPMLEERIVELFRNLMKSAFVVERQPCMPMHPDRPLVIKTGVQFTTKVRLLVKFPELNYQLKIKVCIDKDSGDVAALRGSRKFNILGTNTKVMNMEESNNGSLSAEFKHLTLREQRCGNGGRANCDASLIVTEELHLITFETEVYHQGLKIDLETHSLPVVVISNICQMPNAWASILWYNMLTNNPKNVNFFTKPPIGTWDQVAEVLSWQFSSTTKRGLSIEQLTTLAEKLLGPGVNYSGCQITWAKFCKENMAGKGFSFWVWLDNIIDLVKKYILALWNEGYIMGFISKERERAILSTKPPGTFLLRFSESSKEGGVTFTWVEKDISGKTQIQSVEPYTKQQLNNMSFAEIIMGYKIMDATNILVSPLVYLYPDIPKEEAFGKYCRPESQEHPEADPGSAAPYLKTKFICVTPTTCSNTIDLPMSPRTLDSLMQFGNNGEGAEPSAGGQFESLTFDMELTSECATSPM
T1 sequence (P42227 whole entry, the tested form may be a part): as the sequence (P40763 whole entry) above, with E760D counted along it

In the case of `NC(=O)c1ccc(N(Cc2ccc(C3CCCCC3)cn2)C(=O)[C@H]2CCN2S(=O)(=O)c2c(F)c(F)c(F)c(F)c2F)c(F)c1`, the IC50 [1] is reported as > 2 µM.
Molecule `O=C1OCc2cc(N(Cc3ccc(C4CCCCC4)cn3)C(=O)[C@H]3CCN3S(=O)(=O)c3c(F)c(F)c(F)c(F)c3F)ccc21` has an EC50 [2] of 1 µM, an EC50 [3] of 4.6 µM and an EC50 [4] of 4.6 µM. For the same molecule, the -TdeltaS [5] was -11.9 kJ/mol, the inhibition [6] was “Tde” and the inhibition [7] was “Active”. For the same molecule, the inhibition [8] was “Active”, the inhibition [9] was “Active” and the inhibition [10] was “Active”. For the same molecule, the inhibition [11] was “Active”, the inhibition [12] was “Active” and the inhibition [13] was “Active”. The inhibition [14] was “Active”, the inhibition [15] was “Active” and the inhibition [16] was “Active”. The inhibition [17] was “Active”, the solubility [18] was 0.116 mg/mL (≈ 183 µM) and the solubility [19] was 0.2 mg/mL (≈ 315 µM). The Drug metabolism [20] was “Metabolite_Detected” and the Drug metabolism [21] was “Metabolite_Detected”.
Work on `COC(=O)c1ccc(N(Cc2cnc(C3CCCCC3)cn2)C(=O)[C@H]2CCN2S(=O)(=O)c2c(F)c(F)c(F)c(F)c2F)cc1O` yielded an IC50 [22] of 7.5 µM, an EC50 [2] of 1.6 µM and an EC50 [3] of 5.7 µM. For the same molecule, the EC50 [4] was 3.8 µM and the inhibition [23] was “Active”.
With `CC(=O)c1cc2c(o1)C(=O)c1ccccc1C2=O` [NAPABUCASIN] the EC50 [3] was 1.49 µM, the EC50 [24] was 1.8 µM and the inhibition [25] was “Active”. The inhibition [26] was “Active”.
